For nine compounds, Ki and inhibition results are on record in ChEMBL document CHEMBL3621201, “Improving the Selectivity of Engineered Protease Inhibitors: Optimizing the P2 Prime Residue Using a Versatile Cyclic Peptide Library” (J Med Chem, 2015).

As usually defined, the Ki is a dissociation constant, usually derived from enzyme kinetics or from competition with a known ligand. A higher Ki goes with weaker binding. The inhibition is how much of the control response was suppressed.

One assay has as its target Plasminogen (Homo sapiens, UniProt P00747). Nature of the assay: Inhibition of plasmin (unknown origin) using Ac-RM(O2)YRpNA substrate by spectrophotometry method. The gist of the method: (§1)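 Inhibition constants were measured in 0.1 M Tris pH 8.0, 0.1 M NaCl, 0.005% Triton X-100 with 100 µM peptide-pNA substrate. Protease-specific additives were also included. Absorbance at 405 nm was read every 10 s over 300 s. Rates were compared with no-inhibitor controls, and Morrison Ki was fitted by non-linear regression.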

The target of a further assay is Trypsin (Homo sapiens, UniProt P07477+P07478+P35030). Kind of assay: Inhibition of beta-trypsin (unknown origin) using Bz-FVRpNA substrate by spectrophotometry method. In kind it is protein assay. The gist of the method:
as §1

For assay [1], the target named is T1, Prothrombin (Homo sapiens, UniProt P00734). Nature of the assay: Inhibition of alpha-thrombin (unknown origin) using Ac-ATPRpNA substrate by spectrophotometry method. The gist of the method: as §1
Assay [2] addresses T2, Kallikrein-4 (Homo sapiens, UniProt Q9Y5K2). Kind of assay: Inhibition of KLK4 (unknown origin) expressed in Sf9 cells using FVQRpNA substrate by spectrophotometry method. The gist of the method: as §1
In another assay the target is T3, Kallikrein-5 (Homo sapiens, UniProt Q9Y337).
T3 sequence (Q9Y337 whole entry): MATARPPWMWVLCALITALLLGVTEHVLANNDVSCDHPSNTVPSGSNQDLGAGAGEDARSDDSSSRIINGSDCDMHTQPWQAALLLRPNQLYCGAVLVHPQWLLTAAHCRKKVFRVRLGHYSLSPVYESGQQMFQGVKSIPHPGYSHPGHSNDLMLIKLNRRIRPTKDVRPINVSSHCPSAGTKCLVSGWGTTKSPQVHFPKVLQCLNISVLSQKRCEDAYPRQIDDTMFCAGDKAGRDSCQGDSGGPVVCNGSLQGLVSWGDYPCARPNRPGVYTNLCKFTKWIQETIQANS
Nature of the assay: Inhibition of KLK5 (unknown origin) expressed in Pichia pastoris X33 using Ac-YRSR-pNA by spectrophotometry method. The gist of the method:
as §1

Assay [3] addresses T4, Suppressor of tumorigenicity 14 protein (Homo sapiens) (UniProt Q9Y5Y6).
T4 sequence (whole entry): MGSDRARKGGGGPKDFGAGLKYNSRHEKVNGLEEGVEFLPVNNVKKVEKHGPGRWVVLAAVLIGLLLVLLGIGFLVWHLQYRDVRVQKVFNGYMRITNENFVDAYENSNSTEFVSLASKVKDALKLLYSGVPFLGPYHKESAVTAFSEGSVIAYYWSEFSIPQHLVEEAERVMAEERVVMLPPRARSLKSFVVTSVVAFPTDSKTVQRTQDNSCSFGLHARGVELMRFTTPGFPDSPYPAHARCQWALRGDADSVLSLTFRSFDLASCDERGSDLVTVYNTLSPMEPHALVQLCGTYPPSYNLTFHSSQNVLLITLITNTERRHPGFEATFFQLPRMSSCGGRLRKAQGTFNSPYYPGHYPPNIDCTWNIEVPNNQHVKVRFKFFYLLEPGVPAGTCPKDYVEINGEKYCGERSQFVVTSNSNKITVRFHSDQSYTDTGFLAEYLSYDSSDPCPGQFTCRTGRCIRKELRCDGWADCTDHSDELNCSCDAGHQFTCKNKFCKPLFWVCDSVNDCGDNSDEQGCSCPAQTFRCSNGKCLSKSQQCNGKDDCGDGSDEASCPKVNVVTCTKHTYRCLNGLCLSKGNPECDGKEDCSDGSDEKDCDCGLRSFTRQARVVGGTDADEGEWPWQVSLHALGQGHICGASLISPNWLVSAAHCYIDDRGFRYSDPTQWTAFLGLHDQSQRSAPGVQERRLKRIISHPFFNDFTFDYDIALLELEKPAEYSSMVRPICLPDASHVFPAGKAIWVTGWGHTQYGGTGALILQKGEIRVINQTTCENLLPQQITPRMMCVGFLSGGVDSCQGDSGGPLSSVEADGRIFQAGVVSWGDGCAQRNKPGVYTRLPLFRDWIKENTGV
Kind of assay: Inhibition of matriptase (unknown origin) at 10 uM using Ac-RQFRpNA substrate by spectrophotometry method.

For assay [4], the target named is Coagulation factor X (Homo sapiens) (UniProt P00742). Kind of assay: Inhibition of factor 10a (unknown origin) at 50 uM using Ac-QRSRpNA substrate by spectrophotometry method.
Assay [5] has as its target T2, Kallikrein-4. Nature of the assay: Inhibition of KLK4 (unknown origin) expressed in Sf9 cells at 25 nM using FVQRpNA substrate by spectrophotometry method.
In assay [6] the target is Coagulation factor XI (Homo sapiens) (UniProt P03951). Nature of the assay: Inhibition of factor 11a (unknown origin) at 10 uM using Bz-FVRpNA substrate by spectrophotometry method.
For assay [7], the target named is Serine protease 1 (Homo sapiens) (UniProt P07477). Nature of the assay: Inhibition of beta-trypsin (unknown origin) at 25 nM using Bz-FVRpNA substrate by spectrophotometry method.
Assay [8] addresses T1, Prothrombin. Kind of assay: Inhibition of alpha-thrombin (unknown origin) at 25 uM using Ac-ATPRpNA substrate by spectrophotometry method.
Assay [9] addresses Kallikrein-5 (Homo sapiens) (UniProt Q9Y337). Kind of assay: Inhibition of KLK5 (unknown origin) expressed in Pichia pastoris X33 at 50 nM using Ac-YRSR-pNA by spectrophotometry method.
For another assay, the species on record is Homo sapiens. Nature of the assay: Inhibition of alpha chymotrypsin (unknown origin) at 25 uM using Ac-GRPY-pNA by spectrophotometry method.
In assay [10] the target is T5, Kallikrein-7 (Homo sapiens, UniProt P49862). Nature of the assay: Inhibition of KLK7 (unknown origin) expressed in Pichia pastoris X33 at 200 nM using KHLY-pNA substrate by spectrophotometry method.
Target sequence in this assay (P49862 30-253 limits assumed): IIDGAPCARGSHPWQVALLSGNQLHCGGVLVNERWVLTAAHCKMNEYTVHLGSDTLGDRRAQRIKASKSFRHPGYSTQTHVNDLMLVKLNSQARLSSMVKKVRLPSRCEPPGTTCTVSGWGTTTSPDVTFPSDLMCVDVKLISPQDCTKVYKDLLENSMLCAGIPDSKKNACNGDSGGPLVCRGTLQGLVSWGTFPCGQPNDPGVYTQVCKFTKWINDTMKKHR
The target of assay [11] is T5, Kallikrein-7. Kind of assay: Inhibition of KLK7 (unknown origin) expressed in Pichia pastoris X33 using KHLY-pNA substrate by spectrophotometry method. The gist of the method: as §1
Target sequence in this assay (P49862 whole entry): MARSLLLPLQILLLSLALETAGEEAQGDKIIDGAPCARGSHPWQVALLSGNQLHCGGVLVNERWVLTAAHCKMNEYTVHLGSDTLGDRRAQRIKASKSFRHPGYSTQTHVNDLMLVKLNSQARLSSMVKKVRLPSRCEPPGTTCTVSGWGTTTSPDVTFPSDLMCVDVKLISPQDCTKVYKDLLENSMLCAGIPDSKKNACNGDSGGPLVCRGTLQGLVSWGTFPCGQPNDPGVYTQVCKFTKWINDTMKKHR
Assay [12] deals with T6, Coagulation factor XII (Homo sapiens) (UniProt P00748).
T6 sequence (whole entry): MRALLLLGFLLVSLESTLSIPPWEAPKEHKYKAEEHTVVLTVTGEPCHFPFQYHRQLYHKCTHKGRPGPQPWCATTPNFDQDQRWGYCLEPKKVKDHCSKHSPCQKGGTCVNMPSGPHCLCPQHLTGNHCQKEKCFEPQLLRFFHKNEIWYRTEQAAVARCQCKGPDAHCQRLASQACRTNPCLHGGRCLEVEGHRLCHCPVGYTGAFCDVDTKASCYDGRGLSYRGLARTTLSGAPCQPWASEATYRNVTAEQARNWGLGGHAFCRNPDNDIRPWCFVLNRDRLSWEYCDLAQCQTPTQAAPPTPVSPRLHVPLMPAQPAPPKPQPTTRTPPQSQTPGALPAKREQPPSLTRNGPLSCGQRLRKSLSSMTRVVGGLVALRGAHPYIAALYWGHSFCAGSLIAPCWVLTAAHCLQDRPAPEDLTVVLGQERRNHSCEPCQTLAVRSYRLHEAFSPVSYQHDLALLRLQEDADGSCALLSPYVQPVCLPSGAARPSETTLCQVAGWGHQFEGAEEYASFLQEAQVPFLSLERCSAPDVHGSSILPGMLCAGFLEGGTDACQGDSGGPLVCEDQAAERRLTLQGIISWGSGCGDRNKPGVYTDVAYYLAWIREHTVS
Nature of the assay: Inhibition of factor 12a-alpha (unknown origin) at 10 uM using Ac-QRFRpNA substrate by spectrophotometry method.

The source made the active and inactive calls. The rule behind the calls is not given here. Bridge positions count the residues as written; N and C are the ends. Peptide text beside a SMILES is read from it. Some results are limits rather than exact numbers.

Sequence of Plasminogen (P00747 97-580 limits assumed): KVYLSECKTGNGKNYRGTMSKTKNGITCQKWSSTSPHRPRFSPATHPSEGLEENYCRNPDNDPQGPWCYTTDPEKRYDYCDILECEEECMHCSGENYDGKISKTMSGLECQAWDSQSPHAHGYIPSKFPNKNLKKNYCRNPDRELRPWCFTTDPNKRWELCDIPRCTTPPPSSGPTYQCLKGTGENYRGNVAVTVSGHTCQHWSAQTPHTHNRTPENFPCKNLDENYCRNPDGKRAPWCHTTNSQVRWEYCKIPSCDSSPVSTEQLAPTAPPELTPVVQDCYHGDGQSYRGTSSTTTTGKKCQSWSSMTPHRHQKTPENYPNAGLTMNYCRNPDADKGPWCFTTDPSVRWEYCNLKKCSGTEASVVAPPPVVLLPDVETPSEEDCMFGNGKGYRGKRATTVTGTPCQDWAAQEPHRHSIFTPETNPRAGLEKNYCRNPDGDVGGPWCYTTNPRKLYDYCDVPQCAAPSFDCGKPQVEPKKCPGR
Sequence of Plasminogen (P00747 581-810 limits assumed): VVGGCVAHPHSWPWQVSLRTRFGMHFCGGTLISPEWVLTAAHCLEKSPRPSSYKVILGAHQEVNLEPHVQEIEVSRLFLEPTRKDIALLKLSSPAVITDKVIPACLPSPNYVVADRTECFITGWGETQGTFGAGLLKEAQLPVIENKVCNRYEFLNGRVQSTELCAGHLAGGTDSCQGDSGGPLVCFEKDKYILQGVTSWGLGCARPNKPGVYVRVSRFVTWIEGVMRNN
T2 sequence (Q9Y5K2 whole entry): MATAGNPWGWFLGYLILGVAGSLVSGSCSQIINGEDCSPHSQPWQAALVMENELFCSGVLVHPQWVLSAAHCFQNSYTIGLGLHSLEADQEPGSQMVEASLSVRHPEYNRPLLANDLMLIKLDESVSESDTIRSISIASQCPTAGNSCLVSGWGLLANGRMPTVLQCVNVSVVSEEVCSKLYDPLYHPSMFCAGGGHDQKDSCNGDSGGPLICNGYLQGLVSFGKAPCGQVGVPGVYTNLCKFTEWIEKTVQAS
Sequence of Coagulation factor X (Homo sapiens) (P00742 41-179 limits assumed): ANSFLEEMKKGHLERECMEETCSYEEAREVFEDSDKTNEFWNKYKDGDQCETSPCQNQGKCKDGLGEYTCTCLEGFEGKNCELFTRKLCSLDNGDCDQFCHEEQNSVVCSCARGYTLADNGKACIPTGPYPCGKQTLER
Sequence of Coagulation factor X (Homo sapiens) (P00742 235-488 limits assumed): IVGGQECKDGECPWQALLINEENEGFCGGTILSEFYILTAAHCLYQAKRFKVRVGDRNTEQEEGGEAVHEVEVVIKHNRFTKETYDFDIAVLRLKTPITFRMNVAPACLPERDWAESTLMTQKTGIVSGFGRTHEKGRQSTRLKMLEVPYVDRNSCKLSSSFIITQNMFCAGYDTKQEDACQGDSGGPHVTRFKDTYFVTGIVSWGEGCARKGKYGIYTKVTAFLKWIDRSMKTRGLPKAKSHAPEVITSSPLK
Sequence of Coagulation factor XI (Homo sapiens) (P03951 19-387 limits assumed): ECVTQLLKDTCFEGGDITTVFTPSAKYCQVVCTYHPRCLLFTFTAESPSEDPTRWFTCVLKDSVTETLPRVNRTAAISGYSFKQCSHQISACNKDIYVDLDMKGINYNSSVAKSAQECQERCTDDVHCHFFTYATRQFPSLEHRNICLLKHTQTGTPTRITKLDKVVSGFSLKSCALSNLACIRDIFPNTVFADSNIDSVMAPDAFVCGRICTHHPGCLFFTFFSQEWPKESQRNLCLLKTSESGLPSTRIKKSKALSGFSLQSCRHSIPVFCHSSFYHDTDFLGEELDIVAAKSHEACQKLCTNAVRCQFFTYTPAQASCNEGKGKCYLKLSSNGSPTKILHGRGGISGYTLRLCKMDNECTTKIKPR
Sequence of Coagulation factor XI (Homo sapiens) (P03951 388-625 limits assumed): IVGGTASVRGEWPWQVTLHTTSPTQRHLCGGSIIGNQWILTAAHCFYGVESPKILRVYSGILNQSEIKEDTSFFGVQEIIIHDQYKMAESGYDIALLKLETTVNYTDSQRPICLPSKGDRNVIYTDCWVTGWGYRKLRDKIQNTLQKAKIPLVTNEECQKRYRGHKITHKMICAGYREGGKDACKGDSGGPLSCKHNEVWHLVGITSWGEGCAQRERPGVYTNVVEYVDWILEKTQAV
Sequence of Serine protease 1 (Homo sapiens) (P07477 whole entry): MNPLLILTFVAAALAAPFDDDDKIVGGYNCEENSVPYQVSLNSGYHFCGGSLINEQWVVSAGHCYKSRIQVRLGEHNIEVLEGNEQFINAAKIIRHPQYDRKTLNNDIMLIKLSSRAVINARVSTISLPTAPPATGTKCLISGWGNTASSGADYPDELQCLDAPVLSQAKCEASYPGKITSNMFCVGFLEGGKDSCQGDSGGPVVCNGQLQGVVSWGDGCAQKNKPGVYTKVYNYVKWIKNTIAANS

For `CC[C@H](C)[C@@H]1NC(=O)[C@@H]2CCCN2C(=O)[C@@H]2CCCN2C(=O)[C@H]([C@@H](C)CC)NC(=O)[C@H](CO)NC(=O)[C@H](CCCNC(=N)N)NC(=O)[C@H]([C@@H](C)O)NC(=O)[C@@H]2CSSC[C@H](NC1=O)C(=O)N[C@@H](Cc1ccccc1)C(=O)N1CCC[C@H]1C(=O)N[C@H](C(=O)O)CC(=O)NCC(=O)N[C@@H](CCCNC(=N)N)C(=O)N2` (GRCTRSIPPICFPD-OH; disulfide 3-11; lactam N-14), the Ki on Plasminogen came out at 121 nM; at Trypsin, 0.03 nM; at Prothrombin [1] it was 381 nM.
For `CC[C@H](C)[C@@H]1NC(=O)[C@@H]2CCCN2C(=O)[C@@H]2CCCN2C(=O)[C@H](Cc2ccc(O)cc2)NC(=O)[C@H](CO)NC(=O)[C@H](CCCNC(=N)N)NC(=O)[C@H]([C@@H](C)O)NC(=O)[C@@H]2CSSC[C@H](NC1=O)C(=O)N[C@@H](Cc1ccccc1)C(=O)N1CCC[C@H]1C(=O)N[C@H](C(=O)O)CC(=O)NCC(=O)N[C@@H](CCCNC(=N)N)C(=O)N2` (GRCTRSYPPICFPD-OH; disulfide 3-11; lactam N-14) the same measures were 549 nM, 0.16 nM and 214 nM.
As for `C[C@@H](O)[C@@H]1NC(=O)[C@@H](NC(=O)[C@H](CCCNC(=N)N)NC(=O)CN)CSSC[C@@H](C(=O)N[C@@H](Cc2cnc[nH]2)C(=O)O)NC(=O)[C@H](CCCNC(=N)N)NC(=O)[C@@H]2CCCN2C(=O)[C@@H]2CCCN2C(=O)[C@H](CC(=O)O)NC(=O)[C@H](CO)NC(=O)[C@H](CCCCN)NC1=O` (H-GRCTKSDPPRCH-OH; disulfide 3-11), the Ki on Plasminogen was 17100 nM; on Trypsin, 2830 nM; at Prothrombin [1], > 50000 nM.
Turning to `CC[C@H](C)[C@@H]1NC(=O)[C@@H]2CSSC[C@H](NC(=O)[C@H]([C@@H](C)CC)NC(=O)[C@@H]3CCCN3C(=O)[C@@H]3CCCN3C(=O)[C@H]([C@@H](C)CC)NC(=O)[C@H](CO)NC(=O)[C@H](CCCNC(=N)N)NC1=O)C(=O)N[C@@H](CC(N)=O)C(=O)N1CCC[C@H]1C(=O)N[C@@H](CC(N)=O)C(=O)NCC(=O)N[C@@H](Cc1c[nH]c3ccccc13)C(=O)N2` (cyclo(CIRSIPPICNPNGW); disulfide 1-9), the results for the Ki on Kallikrein-4 [2], at Kallikrein-5 and at Trypsin were 9 nM, 362 nM and 379 nM, respectively.
Take `CC[C@H](C)[C@@H]1NC(=O)[C@@H]2CSSC[C@H](NC(=O)[C@H]([C@@H](C)CC)NC(=O)[C@@H]3CCCN3C(=O)[C@@H]3CCCN3C(=O)[C@H](CCCCN)NC(=O)[C@H](CO)NC(=O)[C@H](CCCNC(=N)N)NC1=O)C(=O)N[C@@H](CC(N)=O)C(=O)N1CCC[C@H]1C(=O)N[C@@H](CC(N)=O)C(=O)NCC(=O)N[C@@H](Cc1c[nH]c3ccccc13)C(=O)N2` (cyclo(CIRSKPPICNPNGW); disulfide 1-9): the Ki at Kallikrein-4 [2] is 19.9 nM; at Kallikrein-5, > 50000 nM; at Trypsin, 3200 nM.
As to `CC[C@H](C)[C@@H]1NC(=O)[C@@H]2CCCN2C(=O)[C@@H]2CCCN2C(=O)[C@H](CC(=O)O)NC(=O)[C@H](CO)NC(=O)[C@H](CCCNC(=N)N)NC(=O)[C@H]([C@@H](C)O)NC(=O)[C@@H]2CSSC[C@H](NC1=O)C(=O)N[C@@H](CC(N)=O)C(=O)N1CCC[C@H]1C(=O)N[C@@H](CC(N)=O)C(=O)NCC(=O)N[C@@H]([C@@H](C)O)C(=O)N2` (cyclo(CNPNGTCTRSDPPI); disulfide 1-7), the inhibition in assay [3] was 29%; in assay [4], 31%; in [6] it was 34%. The inhibition entry (on Kallikrein-4 [5]; in assay [7]) was “inactive” in each case.
Regarding `CC[C@H](C)[C@@H]1NC(=O)[C@@H]2CCCN2C(=O)[C@@H]2CCCN2C(=O)[C@H](Cc2ccccc2)NC(=O)[C@H](CO)NC(=O)[C@H](CCCNC(=N)N)NC(=O)[C@H]([C@@H](C)O)NC(=O)[C@@H]2CSSC[C@H](NC1=O)C(=O)N[C@@H](CC(N)=O)C(=O)N1CCC[C@H]1C(=O)N[C@@H](CC(N)=O)C(=O)NCC(=O)N[C@@H]([C@@H](C)O)C(=O)N2` (cyclo(CNPNGTCTRSFPPI); disulfide 1-7), the inhibition against Prothrombin [8] was 41%; in the assay listed under Homo sapiens, 52%. The inhibition entry (at Kallikrein-4 [5]; in [9]) was “Active” each time.
Take `CC[C@H](C)[C@@H]1NC(=O)[C@@H]2CCCN2C(=O)[C@@H]2CCCN2C(=O)[C@H](CC(N)=O)NC(=O)[C@H](CO)NC(=O)[C@H](CCCNC(=N)N)NC(=O)[C@H]([C@@H](C)O)NC(=O)[C@@H]2CSSC[C@H](NC1=O)C(=O)N[C@@H](CC(N)=O)C(=O)N1CCC[C@H]1C(=O)N[C@@H](CC(N)=O)C(=O)NCC(=O)N[C@@H]([C@@H](C)O)C(=O)N2` (cyclo(CNPNGTCTRSNPPI); disulfide 1-7): the inhibition against Prothrombin [8] stood at 49%; in assay [3] it was 37%; in assay [9] it was 93%; on Kallikrein-7 [10], 97%. Also, the inhibition constant Ki at Kallikrein-5 was 5.2 nM; on Kallikrein-7 [11], 0.8 nM. Moreover, on Kallikrein-4 [5], the inhibition entry is “Active”.
Consider `CC[C@H](C)[C@@H]1NC(=O)[C@@H]2CCCN2C(=O)[C@@H]2CCCN2C(=O)[C@H](Cc2ccc(O)cc2)NC(=O)[C@H](CO)NC(=O)[C@H](CCCNC(=N)N)NC(=O)[C@H]([C@@H](C)O)NC(=O)[C@@H]2CSSC[C@H](NC1=O)C(=O)N[C@@H](CC(N)=O)C(=O)N1CCC[C@H]1C(=O)N[C@@H](CC(N)=O)C(=O)NCC(=O)N[C@@H]([C@@H](C)O)C(=O)N2` (cyclo(CNPNGTCTRSYPPI); disulfide 1-7), for which the inhibition against Prothrombin [8] stood at 62%; in assay [4], 26%; in assay [12], 75%. Further, the inhibition entry in assay [9] is “Active”.
